Source: PubChem (several laboratories)
FLuc inh counter: firefly luciferase enzyme inhibitors, primary screen, artefact control for luciferase-based inhibitor screens, biochemical, luminescence, ATPLite. AID 1006, 2008. 200,000 compounds, 1.5% hits. 10 min. Luciferin 4-monooxygenase (Photinus pyralis), P08659. inhibition, % at 10 µM;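 active = inhibition above about 50% when tested at 10 µM, limit read from the data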
Target sequence (P08659 whole entry, looked up): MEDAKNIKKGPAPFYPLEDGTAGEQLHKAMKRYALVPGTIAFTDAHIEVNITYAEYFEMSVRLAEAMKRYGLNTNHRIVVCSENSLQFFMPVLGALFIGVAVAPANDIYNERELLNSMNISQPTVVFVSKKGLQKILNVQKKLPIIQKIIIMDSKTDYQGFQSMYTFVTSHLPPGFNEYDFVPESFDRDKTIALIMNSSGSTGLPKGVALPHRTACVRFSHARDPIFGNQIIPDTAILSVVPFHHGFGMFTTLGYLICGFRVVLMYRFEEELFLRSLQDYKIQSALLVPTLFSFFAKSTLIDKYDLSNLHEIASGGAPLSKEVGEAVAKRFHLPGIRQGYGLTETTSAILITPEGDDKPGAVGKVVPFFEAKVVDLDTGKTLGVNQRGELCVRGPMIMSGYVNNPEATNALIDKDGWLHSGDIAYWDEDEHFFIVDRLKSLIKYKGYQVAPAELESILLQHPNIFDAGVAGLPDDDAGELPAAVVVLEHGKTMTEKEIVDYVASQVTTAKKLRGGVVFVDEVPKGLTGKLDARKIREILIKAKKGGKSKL
FLuc act counter: FLuc activators, initial screening, artefact control for FLuc-dependent activation tests, biochemical, ATPlite luminescence; Luciferin 4-monooxygenase (Photinus pyralis), P08659; ATPlite luciferase biochemical, 10 min; 0 = ATP-free wells, 1 = DMSO control; activation factor at 10 µM; 200,000 tested, under 10 active;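 active = luciferase activation factor, scaled between plate controls, of at least 2 with compound at 10 µM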
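System: luciferase plus luciferin reagent, cell-free; medium: PBS as buffer for the ATP substrate; dosing: test compounds dosed from 2 mM stocks in 100% DMSO; timing: 10 min post-reagent at room temperature; measured by: luminescence measurement of luciferase light output; evaluation: luciferase activation, seen as luminescence increase over controls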
NF-kB neuron act: activators of NF-kB expression in neurons, primary screen, cell-based, HTS; human neuronal cells, NF-kB reporter expression; hits give high values; fold change at 12.5 µM; 190,000 compounds, 1.6% hits; AID 1239, 2008; in the data active = fold change above about 3.3
STAT1 act: STAT1 signaling activators, primary screen, cell-based, HTS, luciferase reporter. NIH 3T3 STAT1-luciferase reporter, IFN-gamma, luminescence; 100% = IFN-gamma alone, no compound. AID 932, 2007. activation (% of control), % at 5.5 µM. 200,000 compounds, 2.6% hits;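 active = activation above the screen-wide mean activation plus 3 SD, cut at about 130% in these data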
APP 5'UTR act: activators of APP 5'UTR luciferase reporter, primary screen, SH-SY5Y cells; SH-SY5Y APP 5'UTR luciferase reporter, luminescence; zero percent = DMSO vehicle wells; activation, % at 2 µM; 190,000 compounds, 1% hits;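 active = activation above a set limit, based on mean plus 3 SD of controls, cut at about 140% in these data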
Pf gametocyte: late stage P. falciparum gametocyte viability inhibitors, primary screen, ATP luminescence, HTS; P. falciparum stage V gametocytes, 24 h; inhibition, % at 10.9 µM; 150,000 compounds, 0.065% hits;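 active = inhibition above the mean plus 3 SD of compounds within the control limits, set per campaign, cut at about 38% in these data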
Large screens that a line does not name were inactive. The list is not random: actives were taken first. Their share in the collection is about 3.5%.

COc1cccc(/C=N/Nc2ncnc(Cl)c2N)c1O	FLuc inh counter 68.5
CC(=O)c1cnc2c(-c3ccc(Cl)cc3)c(C)nn2c1C	none (no result: Pf gametocyte)
O=c1c2oc3ccccc3c2ncn1Cc1ccccc1F	NF-kB neuron act 3.5 (no result: Pf gametocyte)
CC1=CC(C)=Nc2ccc(C)cc2N1	STAT1 act 138.6 (no result: Pf gametocyte)
COc1ccc(C2=NN(S(C)(=O)=O)C(c3cccs3)C2)cc1 (centres undefined)	NF-kB neuron act 3.9, STAT1 act 143
CCCOc1ccc(/C=N/Nc2ccccc2[N+](=O)[O-])c(O)c1	APP 5'UTR act 173 (no result: Pf gametocyte)
C#CCOCCOCCOCCNc1nc(N2CCN(C(=O)[C@H](CCCCN)n3cc(C(N)CO)nn3)CC2)nc(N2CCN(C(=O)[C@H](CCC(=O)O)n3cc(C(N)[C@H](C)CC)nn3)CC2)n1 (some centres undefined)	none (no result: Pf gametocyte)
O=C(O)CCc1nc(-c2cccs2)no1	none (no result: Pf gametocyte)
CC(C)OCCCNC(=S)NNC(=O)C(c1ccccc1)c1ccccc1	none
COc1ccc(Cn2c(=O)n(Cc3ccco3)c(=N)c3c4c(sc32)COC(C)(C)C4)cc1	none
Cc1cc(C(=O)NC2CCCCCCC2)ccc1[N+](=O)[O-]	none (no result: FLuc inh counter, FLuc act counter, NF-kB neuron act, STAT1 act, APP 5'UTR act)
COc1cccc(CN=C2Nc3ccccc3CS2)c1	NF-kB neuron act 3.9, STAT1 act 147
Cc1sc(=NC(=O)c2ccco2)n(C)c1-c1ccccc1	FLuc inh counter 91.2, NF-kB neuron act 5.11 (no result: Pf gametocyte)
O=C(CCN1C(=O)c2ccccc2C1=O)Nc1ccc(-c2nc3ccccc3s2)cc1	STAT1 act 142, APP 5'UTR act 136
CC(C)C(=O)Nc1cccc(-c2nc3ccccc3c(=O)o2)c1	none (no result: Pf gametocyte)
CCN(CC)c1ccc(NC(=O)Nc2cccc(C(C)=O)c2)cc1	FLuc inh counter 51.8
O=C(Cc1ncc(C(F)(F)F)cc1Cl)Nc1ccc(F)cc1	none
O=C(Nc1cccc2ccccc12)N1CC=C(c2ccccc2)CC1	none (no result: APP 5'UTR act)
CC(C)(C)c1ccc(-c2nc(C#N)c(NCCCn3ccnc3)o2)cc1	none (no result: FLuc inh counter, FLuc act counter, NF-kB neuron act, STAT1 act, APP 5'UTR act)
CS(=O)(=O)Nc1ccccc1C(=O)c1ccccc1	none (no result: Pf gametocyte)
Clc1ccc(COn2nnc3ccccc32)c(Cl)c1	STAT1 act 146, APP 5'UTR act 153
C/C(=N/OC(=O)c1ccc(C)cc1)c1cccs1	FLuc inh counter 98
CC12CCC(C(=O)N(NC(=O)c3ccccc3Cl)C1=O)C2(C)C (centres undefined)	none
Cn1c(O)c(N=NC(=O)c2ccccc2O)c2ccccc21	FLuc inh counter 81.7, STAT1 act 129.5, APP 5'UTR act 216.1
CC(C)c1ccc(OCC(=O)NCc2ccccc2)cc1	none (no result: FLuc inh counter, FLuc act counter, NF-kB neuron act, STAT1 act, APP 5'UTR act)
Cc1cc(C)c(NN=c2c(=O)c3ccccc3c2=O)c(C)c1	none (no result: Pf gametocyte)
Cn1c(C(=O)N2CCCC(C(=O)O)C2)cc2sccc21 (centres undefined)	none (no result: Pf gametocyte)
CCc1ccccc1NC(=O)c1cnc2n(c1=O)CCS2	none (no result: Pf gametocyte)
N#Cc1ncc(-c2ccc3c(c2)OCCOCCOCCOCCOCCO3)nc1C#N	NF-kB neuron act 6.66 (no result: Pf gametocyte)
COc1cccc(C(=O)NC2=NCCS2)c1	FLuc inh counter 52 (no result: Pf gametocyte)
CC(=O)C1=C(O)C=C(c2ccco2)CC1c1ccco1 (centres undefined)	none (no result: Pf gametocyte)
O=C(c1ccccc1)N1CCCCCC1	none (no result: Pf gametocyte)
COc1ccc(NC(=O)/C=C/c2ccc(F)cc2)cn1	STAT1 act 135.8
CCOC(=O)c1c(C)oc2c1c1c(c3ccccc32)OCN(CCCC(=O)O)C1	none (no result: FLuc inh counter, FLuc act counter, NF-kB neuron act, STAT1 act, APP 5'UTR act)
O=C(/C=C/Nc1cccc(C(F)(F)F)c1)c1ccco1	STAT1 act 133
Cc1ccc2cc(C#N)c(NCc3ccccc3)nc2c1	none
COc1ccc(Cl)cc1C(=O)O/N=C(\N)c1ccccn1	none (no result: FLuc inh counter, FLuc act counter, NF-kB neuron act, STAT1 act, APP 5'UTR act)
COc1ccc(C(=O)Nc2ccc(Cl)cn2)cc1Cl	STAT1 act 140 (no result: Pf gametocyte)
O=C(N/N=C/C1CCCCC1)c1cc(Cl)ccc1O	FLuc inh counter 50 (no result: Pf gametocyte)
O=c1oc(-c2cc3ccccc3o2)nc2sc3c(c12)CCCC3	APP 5'UTR act 225.9
O=c1c(-c2ccc(F)cc2)coc2cc(O)ccc12	STAT1 act 146
CC1=Nc2cc([N+](=O)[O-])ccc2NC(C)(C)C1	APP 5'UTR act 136
CC(=O)c1cccc(NC(=O)Nc2ccc(C(=O)N3CCCC3)cc2)c1	FLuc inh counter 60.8 (no result: Pf gametocyte)
Cc1ccc(-n2nnc(-c3cccnc3Cl)n2)cc1	FLuc inh counter 72, NF-kB neuron act 8.6, APP 5'UTR act 204
COc1cccc(CNc2ncc(Br)cc2Br)c1O	none (no result: Pf gametocyte)
O=C(NC1=NCCS1)c1ccc(Br)s1	STAT1 act 138 (no result: Pf gametocyte)
CN(c1ccccc1)S(=O)(=O)c1ccc(NC(=O)c2ccco2)cc1	STAT1 act 132
Cc1ccc(S(=O)(=O)N(C)c2c(C)ccc(S(=O)(=O)N3CCN(C)CC3)c2C)cc1	none
CCCCCCCN1C(Nc2ccccc2)=NC[C@@H]1C	none (no result: FLuc inh counter, FLuc act counter, NF-kB neuron act, STAT1 act, APP 5'UTR act)
Cc1cc(C)cc(NC(=O)CCN2CCCC2)c1	none
Cc1ccc(O)c(-c2cc(-c3ccccc3C)[nH]n2)c1	none (no result: Pf gametocyte)
Cc1cccc(C(=O)O/N=C(\N)c2cccc([N+](=O)[O-])c2)c1	FLuc inh counter 87.1, STAT1 act 129.6 (no result: Pf gametocyte)
CCCCCCSc1ccc([C@@H]2[C@H]3C(=O)N(CC)C(=O)[C@H]3[C@]3(C(=O)OC)CCCCN23)cc1OC	none (no result: FLuc inh counter, FLuc act counter, NF-kB neuron act, STAT1 act, APP 5'UTR act)
COc1ccc(CC(=O)Nc2ccc(-c3noc(COc4ccccc4C)n3)cc2)cc1	none
O=C(NC1CCCCCC1)c1c(O)c2ccccc2[nH]c1=O	STAT1 act 141 (no result: Pf gametocyte)
Cc1ccc(NC(=S)c2nc3ccccc3s2)cc1	FLuc inh counter 66, STAT1 act 134, APP 5'UTR act 168
Cc1ccc(-n2c(=O)[nH]cc(C(=O)Nc3ccc4c(c3)OCO4)c2=O)cc1C	none (no result: NF-kB neuron act, STAT1 act, APP 5'UTR act, Pf gametocyte)
O=C1NC(Cc2ccccc2)c2nc3cc(Cl)ccc3c(=O)n2-c2ccccc21 (centres undefined)	none (no result: FLuc inh counter, FLuc act counter, NF-kB neuron act, STAT1 act, APP 5'UTR act)
Cc1ccccc1C(=O)O/N=C(\N)c1cccc([N+](=O)[O-])c1	FLuc inh counter 90.7, STAT1 act 139.1 (no result: Pf gametocyte)
C=CCC1(NC(C)c2ccccc2)CCCCC1 (centres undefined)	none
CC(=O)c1cccc(NC(=S)NC(=O)c2ccccc2)c1	NF-kB neuron act 3.8, STAT1 act 133
O=C(c1cnn(-c2ccccc2)c1)c1ccccc1O	NF-kB neuron act 9.5, APP 5'UTR act 184
O=C(CCC(=O)NNC(=O)c1ccccc1[N+](=O)[O-])NCc1ccccc1	none
Cc1ccc(Nc2nc(=O)c3cccnc3s2)cc1	NF-kB neuron act 4.3, STAT1 act 137 (no result: Pf gametocyte)
O=C1N/C(=N\N=C\c2ccc3ncccc3c2)SC1Cc1ccc(SC(F)F)cc1 (centres undefined)	FLuc inh counter 60.8
